Bioassay records deposited in PubChem by several laboratories.
CaV13 ICDI inh – Primary screen for inhibitors of IQ motif and Ca2+-dependent inactivation inhibitor domain binding in CACNA1D, Förster resonance energy transfer in living cells, …; hit rate 0.098% among 340,000; HEK cells, CFP/YFP FRET ICDI-IQ, plate reader, 10 min; percent FRET-ratio fall versus neutral wells; AID 743397; inhibition, % at 12.3 µM;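 active = mean replicate inhibition of at least 30% and at least 1% of replicates passing that level; inconclusive = only one of the two criteria is met; inactive = neither criterion is met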;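 also: 0% = median of the neutral control wells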
TROY NFkB inh – inhibitors of TROY-driven NF-kB signaling, primary screen, Q293 LMP1-TROYcd cells, NF-kB luciferase, uHTS; Q293 LMP1-TROYcd NF-kB luciferase reporter, 4 h; inhibition, % at 10 µM; hit rate 0.98% among 360,000;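 active = compounds whose plate-normalised and pattern-corrected inhibition of the luciferase reporter signal at the single screening dose is 50% or more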
LGR2 antag – inhibitors of bursicon-induced LGR2 CRE-luciferase signal, primary screen, cell-based, HEK293, CRE-luciferase reporter, bursicon stimulation; bursicon-stimulated, 4 h; inhibition, % at 9.99 µM; hit rate 0.35% among 380,000;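 active = drop in luminescence signal, shown as inhibition above about 50% in the replicate tests, limit read from the data, passing the limit was not always enough; inconclusive = probably only some replicates passing the limit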;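 also: agonist challenge used bursicon conditioned medium at about half maximal strength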
TWEAK-Fn14 inh – inhibitors of TWEAK-Fn14 signaling, primary screen, luciferase reporter cells, uHTS; hit rate 2% among 360,000; TWEAK-stimulated Fn14 reporter cells, luciferase luminescence, 8 h; inhibition, % at 10 µM; in the data active = inhibition above about 50%
XiGFP reactiv – activators of inactive X chromosome reactivation, primary screen, imaging, XiGFP fibroblasts, GFP high-content imaging, set 2; XiGFP mouse fibroblasts, % GFP-positive cells imaging, 3 d; cells co-treated with 5-aza-dC sensitizer; scaled so ellipticine positive control = 100%; activation, % at 7.58 µM; hit rate 0.055% among 360,000; AID 743238, 2013;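 active = mean normalized replicate activation at least 10% and every replicate at or above 10%; inconclusive = only one of the two criteria met; inactive = mean below 10% and not all replicates reach 10%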;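 also: 0% = median of on-plate neutral control wells and 100% = ellipticine 6 µM median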
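Material: XiGFP fibroblasts, SV40-immortalized; Buffer or medium: DMEM containing 5-aza-dC; Compound dosing: single point; Times: 3 days compound exposure.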
* marks the source's active call; other numbers are inactive results; ? = inconclusive; · = no result given. An excerpt weighted towards active compounds, which were near 2% of everything screened.

SMILES | CaV13 ICDI inh | TROY NFkB inh | LGR2 antag | TWEAK-Fn14 inh | XiGFP reactiv
O[C@@H]1CN(CC2CCCCC2)[C@@H](c2ccccc2)C[C@H]1n1cc(C2CC2)nn1 | -9 | -3 | 18 | 4 | 0
CCC(=O)Nc1ccc2c(c1)OC[C@H](C)N(C(=O)CC)C[C@@H](C)[C@H](OC)CN(C)C2=O | · | · | 11 | · | 0
Cc1cc(N)c2cc(NC(=O)/C=C/c3ccccc3Cl)ccc2n1 | · | 81* | · | 34 | ·
C[C@@H]1CN([C@@H](C)CO)C(=O)c2cc(NC(=O)c3ccncc3)ccc2O[C@H]1CN(C)C(=O)Nc1ccc(C(F)(F)F)cc1 | · | · | 1 | · | -1
CC(=O)Nc1ccc(Nc2cc(-c3ccccc3)nc3ncnn23)cc1 | -2 | 2 | -13 | -12 | 0
CC(=O)N1CCCC(c2cc(C(=O)Nc3ccccc3)no2)C1 (configuration not stated) | -5 | 80* | 88* | 101* | 0
COc1ccccc1C#Cc1ccc2c(c1)O[C@@H](CN(C)Cc1cncnc1)[C@@H](C)CN([C@@H](C)CO)S2(=O)=O | · | · | 5 | · | 0
COc1ccc(N=Nc2cc(C)ccc2O)cc1 | -5 | -18 | 22 | 23 | 0
C[C@@H]1CN([C@H](C)CO)C(=O)c2cc(C#CC3(O)CCCC3)cnc2O[C@H]1CN(C)Cc1ccccc1 | · | · | 4 | · | 0
CCCc1cc(C(=O)Nc2ccc(C(=O)c3ccc(F)cc3)cc2)n(C)n1 | · | 59* | · | 50* | ·
COc1ccc2c3c(n(C)c2c1)[C@@H](CO)N(Cc1ccccc1)CC31CCN(C(=O)c2ccccc2F)CC1 | · | · | 10 | · | 0
Cc1cc(C(=O)CN2CCC(C)CC2)c(C)n1-c1ccccc1F | -6 | 80* | · | 82* | 0
CN1CCc2c(sc(/N=C/c3cc(Cl)ccc3O)c2C#N)C1 | -14 | 74* | -90 | 65* | 0
O=[N+]([O-])c1ccc(C2=NN(c3ccccc3)C(c3ccco3)C2)cc1 (configuration not stated) | -56 | -44 | · | -21 | 86*
N#C[C@H]1[C@H](c2ccc(C#Cc3ccccc3F)cc2)[C@H](CO)N1C(=O)C1CCCC1 | · | · | 104* | · | 0
CCOc1ccc(-c2c(C(=O)N/N=C/c3c[nH]c4ccccc34)nnn2-c2nonc2N)cc1 | -3 | 6 | 19 | 58* | 0
O=C(NCc1ccccc1F)c1ccc2c(c1)OCO2 | -5 | 4 | -22 | 34 | ·
Cc1ccc([N+](=O)[O-])cc1N(CC(=O)NC1CCCC1)S(C)(=O)=O | -1 | -7 | -11 | -5 | 0
O=C(NC1CCCCC1)C(c1cccnc1)N(C(=O)CCl)c1ccccc1Cl (configuration not stated) | -2 | 2 | 13 | 62* | 0
COC(=O)c1ccc(CN2CC(=O)N3[C@H](CO)[C@@H](c4ccc(-c5ccccc5)cc4)[C@H]3C2)cc1 | · | · | · | · | 0
Cc1ccc(-c2cnc3c(c2)C(=O)N([C@H](C)CO)C[C@@H](C)[C@H](CN(C)C(=O)c2ccccc2)O3)cc1 | · | · | 16 | · | 0
CCOC(=O)c1cnc(SC)nc1Oc1cccc(NS(=O)(=O)c2ccccc2)c1 | -4 | -10 | · | 55* | ·
COCCn1c(N)c(C#N)c2nc3ccccc3nc21 | -4 | 17 | · | 6 | ·
O=C1CCCC2=C1C(c1ccc(Br)cc1)c1c([nH]c(=S)[nH]c1=O)N2 (configuration not stated) | -6 | -9 | · | 7 | ·
CCCN(C)C[C@@H]1OCCCC[C@@H](C)Oc2ccc(NS(=O)(=O)c3ccccc3)cc2C(=O)N([C@H](C)CO)C[C@@H]1C | · | · | -6 | · | 0
O=C(O)c1cnc(-c2ccccc2)nc1Sc1cccc(Cl)c1 | -5 | 6 | · | 10 | ·
CCOC(=O)N1CCN(C(=O)COC(=O)c2cc(Cl)c(O)c(Cl)c2)CC1 | -6 | 17 | -26 | 72* | 0
O=C(Nc1ccccc1Cl)c1ccc2c(=O)n3c(nc2c1)CCC3 | -5 | -9 | -28 | 24 | 0
